# bIAP inh = intestinal alkaline phosphatase (bovine) inhibition. purified bovine IAP, CDP-star luminescence, 30 min. inhibition, % at 20 µM. 190,000 tested, under 10 active. AID 1019;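 active = over 50% inhibition of intestinal alkaline phosphatase at 20 µM in the single-dose screen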
#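 System: Purified bovine intestinal alkaline phosphatase (IAP) enzyme | Input: IAP diluted 1/65,000,000 in the well | Also added: CDP-star chemiluminescent phosphatase substrate, 30 µM final | Dosing: 20 µM single dose | Times: Enzyme reaction for 30 min at room temperature | Detection: Luminescence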
# bIAP act = increases bovine intestinal alkaline phosphatase activity | purified bovine IAP, CDP-star luminescence, 30 min; stronger effect = higher value; fold of DMSO-control signal, blank-subtracted | activation factor at 20 µM | hit rate 0.17% among 200,000 | AID 1016;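 active = activation factor of 2 or more at 20 µM, a signal rise over negative controls twice the positive control's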
# hIAP inh = human IAP inhibition; P09923; hit rate 0.12% among 330,000; inhibition, % at 10 µM; purified IAP, CDP-Star luminescence, 30 min; AID 2544;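 active = inhibition reaching a set limit with compound at 10 µM in the primary screen, cut at about 35% in these data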
# Target sequence (P09923 whole entry, looked up): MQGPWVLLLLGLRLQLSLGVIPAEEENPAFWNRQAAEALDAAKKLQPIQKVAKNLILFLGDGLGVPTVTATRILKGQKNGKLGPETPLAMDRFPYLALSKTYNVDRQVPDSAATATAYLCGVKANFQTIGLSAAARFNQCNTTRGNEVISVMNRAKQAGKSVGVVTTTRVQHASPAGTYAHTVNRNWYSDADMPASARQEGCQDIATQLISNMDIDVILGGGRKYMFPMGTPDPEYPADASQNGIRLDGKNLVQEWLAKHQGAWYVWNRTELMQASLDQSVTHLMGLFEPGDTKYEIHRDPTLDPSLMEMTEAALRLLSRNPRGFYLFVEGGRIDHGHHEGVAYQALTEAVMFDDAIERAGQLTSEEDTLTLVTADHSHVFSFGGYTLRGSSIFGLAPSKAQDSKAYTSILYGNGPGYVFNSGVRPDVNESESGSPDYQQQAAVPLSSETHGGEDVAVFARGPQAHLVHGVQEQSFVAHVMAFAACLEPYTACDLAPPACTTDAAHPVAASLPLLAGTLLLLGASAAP
# mIAP activ = mouse IAP activation; muIAP, CDP-Star luminescence, 30 min; stronger effect = higher value; 1 = vehicle-only enzyme signal, 0 = enzyme-free wells; activation factor at 10 µM; hit rate 0.24% among 330,000; AID 2805;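 active = activation factor of at least 2 at 20 µM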
#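 Assay system: mouse IAP enzyme; Reagent: CDP-Star chemiluminescent phosphatase substrate; Compound: DMSO-dissolved test compounds; Incubation: 30 min, room temperature; Technique: luminescence from enzymatic CDP-Star hydrolysis; Controls: DMSO-only wells and no-enzyme negative control.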
# hIAP activ = human IAP activation. P09923. purified human IAP, CDP-Star luminescence, 30 min; stronger effect = higher value; 1 = vehicle-only enzyme, 0 = enzyme-free background. activation factor at 10 µM. hit rate 0.16% among 330,000;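 active = activation factor of the enzyme at least 2-fold when tested at 20 µM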
# mIAP inh = blocks mouse intestinal alkaline phosphatase; hit rate 0.2% among 330,000; inhibition, % at 10 µM; AID 2806; purified mouse IAP, CDP-Star luminescence, 30 min;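 active = inhibition of at least 40% at 10 µM in the primary screen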
# hIAP act confirm = human IAP activation confirmation. purified IAP, CDP-Star luminescence, 30 min; stronger effect = lower value. AID 434926. shares compounds with hIAP activ. hit rate 10% among 880. activation (%Activity, negative = activation), % at 8.3 µM;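 active = at least twofold enzyme activation in any of six single-dose repeats, which the averaged readout prints as negative percent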
# mIAP inh conf = mouse IAP inhibition confirmation | shares compounds with mIAP inh | purified mouse IAP, CDP-Star luminescence, 30 min | inhibition, % at 10 µM | hit rate 4.7% among 11,000 | AID 434971;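 active = inhibition of at least 40% at 10 µM in either of the two replicates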
# Hits are given with their value; n = inactive; x = no result given. An excerpt weighted towards active compounds, which were near 0.79% of everything screened.
SMILES,bIAP inh,bIAP act,hIAP inh,mIAP activ,hIAP activ,mIAP inh,mIAP inh conf,others
COc1ccc(C(=O)C2CN(C)CC2c2ccc(Cl)cc2)cc1 (stereo unspecified),n,n,n,n,n,n,x,
CN1CC(C(=O)c2ccc(Cl)cc2)C(c2ccccc2F)C1 (stereo unspecified),n,n,n,n,n,42,x,
CC(=O)O[C@H]1[C@H]2O[C@]23[C@@H]2CC[C@]4(O)C[C@@H](O)CC[C@]4(C)C2CC[C@]3(C)[C@H]1c1ccc(=O)oc1 (stereo partly specified),x,x,n,n,n,n,x,
COc1ccc(OC)c(N2C(=O)/C(=C/c3ccco3)C(=O)NC2=S)c1,x,x,n,n,n,42,58,
O=c1[nH]c(=O)n(Cc2ccco2)c(O)c1C=NCc1cccs1,n,n,n,n,n,n,x,
N#Cc1c(/N=C/c2c(O)n(Cc3ccco3)c(=O)[nH]c2=O)sc2c1CCCC2,n,n,n,n,n,64,72,
CCCCOc1ccc(CN2CCN(CCO)CC2)cc1,n,n,37,n,n,n,x,hIAP act confirm=n
NC(=O)Cn1cc(C(=O)c2ccccc2)c2ccccc21,x,x,n,n,n,n,x,
CN1C(=O)/C(=C/C=C/c2ccco2)C(=O)NC1=S,x,x,n,n,n,66,62,
c1ccc2[nH]c(CCNC3CCCCC3)nc2c1,n,2.2,n,n,n,n,x,
CCNC(=S)N1CCn2cccc2C1c1cccnc1 (stereo unspecified),n,n,n,n,n,n,x,
O=C1NC(=S)N(c2ccc(F)cc2)C(=O)/C1=C/c1ccco1,x,x,n,n,n,47,60,
O=C1NC(=O)N(c2ccc3c(c2)OCO3)C(=O)/C1=C/c1ccc(N2CCCC2)o1,n,n,n,n,n,56,x,
Cc1ccc(N2C(=O)/C(=C/c3ccc(CN(CCC#N)S(C)(=O)=O)o3)C(=O)NC2=S)cc1C,n,n,n,n,n,43,46,
O=c1[nH]c(=O)n(-c2ccc(Br)cc2)c(O)c1C=NC(CO)(CO)CO,x,x,50,n,n,n,x,hIAP act confirm=n
CC1(O)CCN2C(=O)CCc3cccc1c32 (stereo unspecified),x,x,n,n,n,n,x,
O=C1NC(=O)N(c2ccccc2)C(=O)/C1=C/C=C/c1ccco1,x,x,n,n,n,n,x,
Cc1ccc(N2C(=O)NC(=O)/C(=C\C=C\c3ccco3)C2=O)cc1,x,x,n,n,n,n,x,
CCCCCCOc1ccc(CN2CCN(CCO)CC2)cc1,n,n,n,n,n,n,x,
CCOC(=O)C1(c2ccccc2)CCN(CCC(C#N)(c2ccccc2)c2ccccc2)CC1,x,x,n,n,n,n,x,
C=CCN(CC#CCOc1ccccc1OC)CC=C,n,n,n,n,n,n,x,
CCOC(=O)N(C)c1ccc(C(O)(C(=O)OC)C(F)(F)F)cc1 (stereo unspecified),n,2.1,n,n,n,n,x,
O=C1NC(=O)N(c2ccc3c(c2)OCO3)C(=O)/C1=C/c1cccs1,n,n,n,n,n,72,76,
NC1CCc2cc(O)c(O)cc2C1 (stereo unspecified),x,x,n,n,n,n,x,
CCN1C(=O)/C(=C\c2ccc([N+](=O)[O-])s2)C(=O)NC1=S,n,n,x,x,x,x,x,
SMILES,bIAP inh,bIAP act,hIAP inh,mIAP activ,hIAP activ,mIAP inh,mIAP inh conf,others
C=CCN1C(=O)/C(=C/c2ccc(Br)s2)C(=O)NC1=S,x,x,n,n,n,43,53,
O=C(O)CCC(=O)NCCC1=c2ccccc2=N/C1=C\c1c(O)n(Cc2ccc(F)cc2)c(=S)[nH]c1=O,x,x,n,n,n,n,x,
COc1cccc(OP(=O)(Nc2ccccc2)Oc2cccc(OC)c2)c1,x,x,n,n,n,n,x,
Oc1ccc(C[C@H]2NCCc3cc(O)c(O)cc32)cc1O,x,x,n,n,n,63,76,
O=c1[nH]c(=S)n(Cc2ccco2)c(O)c1C=NCc1cccs1,n,n,n,n,n,61,x,
O=C1NC(=O)N(Cc2ccccc2)C(=O)/C1=C\C=C\c1ccco1,n,n,n,n,n,n,x,
Clc1ccc(C(c2ccc(Cl)cc2)n2cc[n+](CC(OCc3ccc(Cl)cc3Cl)c3ccc(Cl)cc3Cl)c2)cc1 (stereo unspecified),x,x,n,17,n,n,n,
O=C1NC(=O)N(Cc2ccco2)C(=O)/C1=C/C=C/c1ccco1,x,x,n,n,n,72,75,
Cc1cccc(N2C(=O)NC(=O)/C(=C\C=C\c3ccco3)C2=O)c1,x,x,n,n,n,45,53,

# From PubChem BioAssay
